Assay outcomes (PubChem)
Rows were chosen to be rich in hits. Some 1.1% of all compounds tested hit in one or more screens of this group.
CDK5 inh: blocks human CDK5/p35 kinase activity; Q00535+Q15078; Recombinant CDK5/p35, ADP-Glo luminescence, 60 min; inhibition, % at 10 µM; actives 0.01% (n = 330,000); AID 488839;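 active = highest replicate inhibition of at least 50% and at least 75% of replicates reaching 50%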
GSK3B inh: human GSK3beta kinase inhibition; actives 0.038% (n = 300,000); GST-GSK3beta kinase, ADP-Glo luminescence, 60 min; stronger effect = lower value; P49841; activity score (negative = inhibition), % at 10 µM;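 active = more than half of replicate wells score below -50%, meaning over 50% inhibition versus plate controls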
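Test system – GST-tagged human GSK3beta kinase, cell-free · Incubation – 60 min enzyme reaction, room temperature · Signal – ADP-Glo luminescence · Also added – peptide substrate and ATP at 25 µM · Controls – DMSO neutral wells and GW8510 at 20 µM as positive · Buffer or medium – Tris/MgCl2 kinase buffer · Measure – Luminescence-derived activity versus plate DMSO and GW8510 wells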
SR-BI DiI-HDL act: SR-BI HDL lipid transfer activation | activation, % at 12.5 µM | CHO ldlA[mSR-BI] cells, DiI-HDL uptake fluorescence, 3 h; 100 = double the neutral-control signal | actives 0.096% (n = 320,000);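 active = mean replicate activation of at least 60% and every replicate at or above 60%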
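Assay system: LDL receptor-deficient CHO ldlA cells overexpressing murine SR-BI / Medium: BSA-supplemented, HEPES-buffered Ham's F12, pH 7.4 / Probe or stimulus: DiI-labelled HDL at 10 µg/mL final / Timing: compound with DiI-HDL co-incubation, 3 h at 37 °C / Technique: bottom-read cell fluorescence after medium removal, ex 550/em 595 nm / Measure: HDL uptake via cellular fluorescence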
GSK3A inh: blocks human GSK-3 alpha kinase; P49840; AID 2650; inhibition, % at 10 µM; ADP-Glo luminescence, 60 min; actives 0.1% (n = 320,000);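 active = more than half of replicates show inhibition above 20%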;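 also: GST-tagged GSK-3 alpha with peptide substrate and 25 µM ATP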
Target sequence (P49840 whole entry, looked up): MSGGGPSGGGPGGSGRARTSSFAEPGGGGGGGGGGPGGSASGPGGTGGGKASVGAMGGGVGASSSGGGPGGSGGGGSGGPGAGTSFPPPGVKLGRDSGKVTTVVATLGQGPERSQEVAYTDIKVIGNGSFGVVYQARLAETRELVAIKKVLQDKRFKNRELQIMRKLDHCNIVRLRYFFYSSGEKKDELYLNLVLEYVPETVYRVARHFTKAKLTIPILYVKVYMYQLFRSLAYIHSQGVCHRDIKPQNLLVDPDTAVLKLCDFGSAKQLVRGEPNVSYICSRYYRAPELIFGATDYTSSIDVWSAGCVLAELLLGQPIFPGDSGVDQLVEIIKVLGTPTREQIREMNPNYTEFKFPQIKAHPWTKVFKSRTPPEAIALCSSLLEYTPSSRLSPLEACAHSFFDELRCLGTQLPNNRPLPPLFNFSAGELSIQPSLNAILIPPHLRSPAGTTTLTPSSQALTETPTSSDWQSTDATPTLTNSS
SR-BI DiI inh: mouse SR-BI HDL lipid transfer inhibition; ldlA[mSR-BI] CHO cells, DiI-HDL uptake fluorescence, 3 h; Q61009; actives 0.96% (n = 320,000); inhibition, % at 12.5 µM;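 active = mean replicate inhibition of at least 70% and a set share of replicates each scoring 70 or more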
Of the large screens only hits and unclear results are named; the others gave an inactive call.

CC(=O)Cn1c(=O)oc2ccccc21	SR-BI DiI-HDL act 113
CN(Cc1ccco1)C(=O)c1cc2c(s1)-c1ccc(Cl)cc1S(=O)(=O)C2	none
Cc1ccc(S(=O)(=O)N2CCC(C(=O)OC(C)C(=O)NC3CCCCC3C)CC2)cc1 (configuration not stated)	none (no result: GSK3B inh)
CC(C)(C)CCN1CCC(CN2CCNC(=O)C2=O)CC1	none (no result: GSK3B inh, GSK3A inh)
O=[N+]([O-])c1ccc(O)c(-c2nc(-c3ccccc3)c(-c3cccs3)[nH]2)c1	SR-BI DiI inh 84
Cc1cc(=O)oc2c3c(cc(OCC(=O)NCc4ccccc4)c12)OC(C)(C)CC3	SR-BI DiI inh 80
Cc1nn(Cc2ccccc2Cl)c(C)c1NC(=O)c1cc(-c2ccc(F)cc2)on1	SR-BI DiI inh 80
CCCCCCCCOC(=O)c1cc([N+](=O)[O-])c(Sc2ncnc3nc[nH]c23)c([N+](=O)[O-])c1	SR-BI DiI inh 77 (no result: GSK3B inh, GSK3A inh)
Cc1ccc2nc(C(F)(F)F)c(C#N)c(N)c2c1	CDK5 inh 95
CCC(C)NC(=O)CSc1nnc(-c2ccc(OC)c(OC)c2)c(-c2ccc(OC)c(OC)c2)n1 (configuration not stated)	none
COCCCNC(=O)c1c(NC(=O)C2COc3ccccc3O2)sc2c1CCCC2 (configuration not stated)	SR-BI DiI inh 76
COc1ccc(CC(=O)OC(C)C(=O)c2ccc(C)cc2)cc1 (configuration not stated)	none
O=C(Nc1ccc(-c2csc(Nc3ccccc3)n2)cc1)c1ccccc1	SR-BI DiI inh 86
CC(C)(C)NC(=S)NCc1ccncc1	none
COc1ccc(C2C(C(C)=O)=C(O)C(=O)N2c2nccs2)c(OC)c1 (configuration not stated)	none (no result: GSK3A inh)
CC(=O)N1CCc2c(sc(NC(=O)CN3C(=O)CCC3=O)c2C(N)=O)C1	GSK3B inh -79, GSK3A inh 93
Cc1ccc(C(=O)Nc2cccc(NC(=O)c3cccs3)c2)c(C)c1	none
COCC(C)N1CC(O)=C(c2nc(-c3ccc(Cl)cc3)cs2)C1=N (configuration not stated)	SR-BI DiI inh 82
COc1cc(C(=O)N/N=C/c2ccsc2C)cc(OC)c1OC	none
COc1ccc(OC)c(-c2c3cc(O)c(=O)cc-3oc3cc(O)c(O)cc23)c1	SR-BI DiI inh 91 (no result: GSK3B inh)
CCCS(=O)(=O)N1CCC(C(=O)N2CCCC2)CC1	none
C/C(=N/Nc1ccc([N+](=O)[O-])cc1)c1ccc(C)cc1C	none
CC(C)(C)c1ccc(/C=N/OCC(=O)NCc2ccc(F)cc2)cc1	none
COc1ccccc1N(CCC#N)C(=O)COC(=O)CCC(=O)c1ccc(F)cc1	none (no result: GSK3B inh)
COc1ccc(NC(=O)c2cc(-c3ccccc3)oc2C)cc1	none
CCn1cc(S(=O)(=O)Nc2cc(C(=O)OC)ccc2C)cn1	none
COc1cccc(CNC(=O)CSc2ccc(-c3cccs3)nn2)c1	none
COc1ccc(CCNC(=O)c2ccc(N3CCCCS3(=O)=O)cc2)cc1OC	SR-BI DiI inh 79
CC(C)C[C@H](CO)Nc1nc(Nc2cccc(Cl)c2)c2ncn(C(C)C)c2n1	none
Cc1cc(/C=N/NC(=O)c2cccc([N+](=O)[O-])c2)c(C)n1-c1ccc(Cl)cc1Cl	SR-BI DiI inh 89
Nc1ccc(Oc2ccc3nc(-c4ccccc4)c(-c4ccc([N+](=O)[O-])cc4)nc3c2)cc1	SR-BI DiI inh 76
O=C(CCC(=O)Nc1nnc(C2CCCCC2)s1)Nc1ccccc1	none
COc1ccc(C(CNC(=O)c2oc3c(Cl)cccc3c2C)N2CCCC2)cc1 (configuration not stated)	none
COc1ccc(NC(=O)N2CCCCCC2)c(OC)c1	none
NC(=S)N/N=C/c1ccc(-c2ccc(Cl)c(Cl)c2)o1	SR-BI DiI inh 86
O=C(Cc1cccc(NC(=O)C2CCCN(C(=O)C3CCC3)C2)c1)Nc1ccc(C(=O)N2CCCCC2)cc1 (configuration not stated)	none (no result: GSK3B inh, GSK3A inh)
Cc1ccc2c(c1)C(c1ccc(F)cc1)N(C(=O)c1ccccc1Br)CC(=O)N2 (configuration not stated)	none
Cc1cc(C)c2nc(C(F)(F)F)c(C#N)c(N)c2c1	none
COc1cc(C)ccc1S(=O)(=O)N1CCN(C23CC4CC(CC(C4)C2)C3)CC1	SR-BI DiI inh 77 (no result: GSK3A inh)
COc1cccc(C(=O)NNC(=O)c2ccc3ccccc3c2O)c1	SR-BI DiI inh 108
COc1cc(/C=N/NC(N)=O)ccc1OCC(=O)Nc1ccc(C)c(C)c1	none
COc1ccc(C(=O)c2cc([N+](=O)[O-])ccc2N2CCN(C)CC2)cc1	none
COc1ccc(/C=N/NC(=O)c2cccc([N+](=O)[O-])c2)c2ccccc12	SR-BI DiI inh 75
Cc1ccc(-c2nnc(Oc3ccc(NC(=O)c4ccccc4)cc3)c3ccccc23)cc1	SR-BI DiI-HDL act 169 (no result: GSK3A inh)
COc1cccc(-c2cc(C(=O)Nc3c(C)nn(Cc4ccccc4)c3C)no2)c1	none (no result: SR-BI DiI-HDL act, SR-BI DiI inh)
O=C1NC2(CCCCCC2)C(=O)N1Cc1c(F)cccc1Cl	none
CCOC(=O)C1CCN(C(=O)COC(=O)C2CCN(S(=O)(=O)c3ccc(C)c(C)c3)CC2)CC1	none
CCc1ccc(NC(=O)C2CCCN2c2nn3c(=O)cc(C)nc3s2)cc1 (configuration not stated)	none
CN1CCN(c2ccc([N+](=O)[O-])cc2C(=O)c2ccc(Br)cc2)CC1	none
CCCN1CCCc2ccccc21	none
c1cc(CCCc2ccncc2)ccn1	none (no result: GSK3B inh)
N=C1C=CC(=C(c2ccc(N)cc2)c2ccc(N)cc2)C=C1	SR-BI DiI inh 104 (no result: GSK3B inh, GSK3A inh)
NC(=S)N/N=C/c1ccc(-c2ccc(SC(F)F)cc2)o1	SR-BI DiI inh 74
COc1cccc(/C=C2\SC(=S)N(CCC(=O)NNC(=O)c3ccccc3OC)C2=O)c1	none (no result: SR-BI DiI-HDL act, SR-BI DiI inh)
COc1cc(OC)c(C(=O)Nc2ccc3ccccc3c2)cc1OC	none
COc1ccc(NC(=O)c2sc3nc(N4CCOCC4)c4c(c3c2N)CC(C)(C)OC4)cc1	none
O=C(/C=C/c1cc([N+](=O)[O-])ccc1OC(F)F)Nc1cccc(OC(F)F)c1	SR-BI DiI inh 75
O=c1cc2oc3cc(O)c(O)cc3c(-c3ccccc3O)c-2cc1O	none (no result: GSK3B inh, GSK3A inh)
CC(=O)c1c(C)[nH]c(C(=O)CSc2nnc(-c3ccco3)n2Cc2ccccc2)c1C	SR-BI DiI inh 80
Cc1nc(NC(=O)c2ccccc2)sc1-c1csc(Nc2cccc(Cl)c2)n1	none (no result: CDK5 inh, SR-BI DiI-HDL act, SR-BI DiI inh)
Cc1cc(SCC(=O)Nc2cccc(S(=O)(=O)N3CCOCC3)c2)nc2ccccc12	SR-BI DiI inh 79
Cc1nc2scc(C)n2c(=O)c1S(=O)(=O)Nc1ccc(N2CCOCC2)cc1	none (no result: SR-BI DiI-HDL act)
C/C(=N\Nc1ccc([N+](=O)[O-])cc1)c1ccc(C#N)cc1	SR-BI DiI inh 78
Cc1cccc(N2CCN(C(=S)Nc3ccc4nc(N5CCN(C)CC5)cc(C)c4c3)CC2)c1C	SR-BI DiI inh 89 (no result: GSK3A inh)
